One data set relates to H9c2. The data set is described as follows: Cytotoxicity against rat H9C2 cells. The format is cell-based.
Data set [1] is described as follows: Cytotoxicity against human TE671 cells. The format is cell-based. The conditions noted are these: te-671.
The test system of another data set is Jurkat. Put plainly: Cytotoxicity against human Jurkat cells. The format is cell-based.
The subject of the next data set is A-375. The data set is described as follows: Cytotoxicity against human A375 cells. The format is cell-based.
The test system of data set [2] is Staphylococcus aureus. The data set is described as follows: Antibacterial activity against Staphylococcus aureus LS1 in mouse at 40 mg/kg, ip. The format is functional, organism-based. Also on record: dose 40 mg/kg. The method, boiled down: (§1)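 Mice of 18-22 g, five per group, were inoculated intravenously with 50 million cfu of S. aureus LS-1, which causes bacteraemia and then joint localization within 3-4 days. A single dose (groups at 60, 40, 20 or 10 mg/kg) was given iv or ip. Joint inflammation was scored, with caliper measurement of affected joint diameter.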

For data set [3], the system named is Staphylococcus aureus. Put plainly: Antibacterial activity against methicillin-sensitive Staphylococcus aureus NCTC 6571. The note with it: Staphylococcus aureus, NCTC 6571; read-out: MIC. The format is functional. The method, boiled down: (§2)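 Broth microdilution in Mueller-Hinton broth. Samples were dissolved in sterile water to 200 µg mL-1 as the working solution and doubling dilutions were made across rows. Plates were incubated at 37 °C and inspected visually, with resazurin added as growth indicator. MIC reported in µg mL-1.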

In a further data set the test system is Enterococcus faecalis. The data set is described as follows: Antibacterial activity against Streptococcus faecalis NCTC 775. It counts as functional. The conditions noted are these: Enterococcus faecalis, NCTC 775; read-out: MIC. The essentials: as §2
Data set [4] concerns Mycolicibacterium fortuitum. Put plainly: Antibacterial activity against Mycobacterium fortuitum NCTC 10394. It counts as functional. The essentials:
as §2

In a further data set the test system is Aspergillus niger. Put plainly: Antifungal activity against Aspergillus niger IMI 149007. The format is functional. The method, boiled down: (§3)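 Antifungal microdilution in Sabouraud broth. Test sample at 200 µg mL-1 working solution in sterile water was serially doubled down successive rows. Incubation was at 25 °C, followed by visual growth check and addition of resazurin indicator. Read-out is MIC in µg mL-1.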

The subject of a further data set is Candida albicans. Put plainly: Antifungal activity against Candida albicans NCPF 3179. The format is functional. The note with it: Candida albicans; read-out: MIC. The essentials: as §3
In data set [5] the test system is Staphylococcus aureus. The data set is described as follows: Antibacterial activity against methicillin-resistant Staphylococcus aureus clinical isolate 1. The format is functional. The essentials: (§4)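 Broth microdilution MIC against clinical S. aureus isolates (incl. MRSA), run per NCCLS guidelines in 96-well plates. Test sample dissolved in sterile water to a 200 µg mL-1 working concentration, then doubling dilutions in Mueller-Hinton broth. Incubated at 37 °C, growth read visually plus resazurin indicator. MIC reported in µg/mL.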

Data set [6] deals with Staphylococcus aureus. Put plainly: Antibacterial activity against methicillin-resistant Staphylococcus aureus clinical isolate 2. It counts as functional. The method, boiled down: as §4
The subject of data set [7] is Staphylococcus aureus. The data set is described as follows: Antibacterial activity against methicillin-resistant Staphylococcus aureus clinical isolate 3. It counts as functional. The essentials:
as §4

The test system of data set [8] is Staphylococcus aureus. The data set is described as follows: Antibacterial activity against methicillin-resistant Staphylococcus aureus clinical isolate 4. The format is functional. The method, boiled down: as §4
The test system of data set [9] is Staphylococcus aureus. Put plainly: Antibacterial activity against methicillin-resistant Staphylococcus aureus clinical isolate 5. The format is functional. The method, boiled down:
as §4

A further data set has as its system L929. The data set is described as follows: Cytotoxicity against mouse L929 cells. The format is cell-based.
For data set [10], the system named is Staphylococcus aureus. Put plainly: Antibacterial activity against Staphylococcus aureus LS1 in mouse at 20 mg/kg, ip. It counts as functional, organism-based. More on the design: dose 20 mg/kg. The essentials: as §1
A further data set relates to HS27. The data set is described as follows: Cytotoxicity against human HS27 cells. It counts as cell-based.

Structures are written as SMILES. ≈ marks a conversion by molar mass, not a printed value. Calls of active or inactive are those of the source. The calls are words filed in the database; no cut-off is given here.

What is called MIC is the lowest concentration found to suppress growth. Take `COc1ccc(/C=C/c2ccc(C(=O)Nc3cc(C(=O)Nc4cc(C(=O)NCCN5CCOCC5)n(C)c4)n(C)c3)cn2)cc1`: the Activity result (in the data set on H9c2; in data set [1]; in the data set on Jurkat; with A-375; in the data set on L929) was “Non-toxic” in each case. In addition, the outcome with Staphylococcus aureus [2] was Active. For the same molecule, the minimal inhibitory concentration (MIC) came to 6 µg/mL (≈ 9.81 µM) with Staphylococcus aureus [3]; 6 µg/mL (≈ 9.81 µM) with Enterococcus faecalis; 50 µg/mL (≈ 81.7 µM) in [4]; 50 µg/mL (≈ 81.7 µM) with Aspergillus niger; 25 µg/mL (≈ 40.9 µM) in the data set with Candida albicans; 0.5 µg/mL (≈ 0.817 µM) in the data set on Staphylococcus aureus [5]. Moreover, the MIC against Staphylococcus aureus [6] is 4 µg/mL (≈ 6.54 µM); against Staphylococcus aureus [7] it was 2 µg/mL (≈ 3.27 µM); in the data set with Staphylococcus aureus [8], 2 µg/mL (≈ 3.27 µM); with Staphylococcus aureus [9], 0.5 µg/mL (≈ 0.817 µM).
With `Cn1cc(NC(=O)c2cc(NC(=O)c3ccc(/C=C/c4cnc5ccccc5c4)cc3)cn2C)cc1C(=O)NCCN1CCOCC1` [MGB-BP-3], the outcome in the data set with Staphylococcus aureus [10] was Active. Further, the MIC stood at 3 µg/mL (≈ 4.75 µM) in the data set on Staphylococcus aureus [3]; 25 µg/mL (≈ 39.6 µM) in the data set on Enterococcus faecalis; 50 µg/mL (≈ 79.1 µM) in data set [4]; 25 µg/mL (≈ 39.6 µM) in the data set on Aspergillus niger; 50 µg/mL (≈ 79.1 µM) in the data set on Candida albicans; 0.12 µg/mL (≈ 0.19 µM) in the data set with Staphylococcus aureus [5]. Besides, the MIC is 0.25 µg/mL (≈ 0.396 µM) against Staphylococcus aureus [6], 0.12 µg/mL (≈ 0.19 µM) in the data set with Staphylococcus aureus [7], 0.25 µg/mL (≈ 0.396 µM) in the data set with Staphylococcus aureus [8] and 0.12 µg/mL (≈ 0.19 µM) against Staphylococcus aureus [9]. Moreover, the Activity entry with HS27 and with L929 was “Non-toxic” in each case.

The values are drawn from ChEMBL document CHEMBL1138269, “Antimicrobial lexitropsins containing amide, amidine, and alkene linking groups” (J Med Chem, 2007).
